From ChEMBL document CHEMBL1165969, “Synthesis and cytotoxicity of novel indirubin-5-carboxamides” (Bioorg Med Chem, 2010)
pIC50: −log10 of the molar value.

Tests used:
[1] = molecular target: Cyclin-dependent kinase 2/cyclin E1 (Homo sapiens) (UniProt P24864+P24941); assay: Inhibition of CDK2/Cyclin E assessed as residual activity at 10 uM after 80 mins by microplate scintillation counting; format: protein-complex assay
[2] = molecular target: T1, Glycogen synthase kinase-3 beta (Homo sapiens, UniProt P49841); assay: Inhibition of GSK3-beta assessed as residual activity at 10 uM after 80 mins by microplate scintillation counting
Target sequence in this assay (P49841 whole entry, looked up): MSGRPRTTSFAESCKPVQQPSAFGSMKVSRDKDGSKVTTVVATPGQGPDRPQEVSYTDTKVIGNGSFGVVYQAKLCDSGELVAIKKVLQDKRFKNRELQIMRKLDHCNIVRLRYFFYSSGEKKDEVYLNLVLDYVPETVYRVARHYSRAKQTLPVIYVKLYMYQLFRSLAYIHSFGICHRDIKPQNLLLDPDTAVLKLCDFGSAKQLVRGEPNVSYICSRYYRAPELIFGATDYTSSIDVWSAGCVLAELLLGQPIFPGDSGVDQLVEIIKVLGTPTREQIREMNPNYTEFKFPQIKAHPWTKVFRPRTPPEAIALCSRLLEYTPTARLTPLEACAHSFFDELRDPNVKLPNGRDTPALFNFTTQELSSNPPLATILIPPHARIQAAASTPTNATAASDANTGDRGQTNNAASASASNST

[3] = molecular target: Insulin-like growth factor 1 receptor (Homo sapiens) (UniProt P08069); assay: Inhibition of IGF1R assessed as residual activity at 1 uM after 80 mins by microplate scintillation counting
[4] = molecular target: Insulin-like growth factor 1 receptor (Homo sapiens) (UniProt P08069); assay: Inhibition of IGF1R assessed as residual activity at 10 uM after 80 mins by microplate scintillation counting
[5] = molecular target: Muscle, skeletal receptor tyrosine-protein kinase (Homo sapiens) (UniProt O15146); assay: Inhibition of MUSK assessed as residual activity at 10 uM after 80 mins by microplate scintillation counting
[6] = molecular target: T1, Glycogen synthase kinase-3 beta; assay: Inhibition of GSK3-beta assessed as inhibition of [33Pi] incorporation after 80 mins by microplate scintillation counting
Target sequence in this assay (P49841 whole entry): as the sequence (P49841 whole entry, looked up) above

[7] = molecular target: Platelet-derived growth factor receptor alpha (Homo sapiens) (UniProt P16234); assay: Inhibition of PDGFRalpha assessed as residual activity at 1 uM after 80 mins by microplate scintillation counting
[8] = molecular target: Cyclin-dependent kinase 5/CDK5 activator 1 (Homo sapiens) (UniProt Q00535+Q15078); assay: Inhibition of CDK5/p35 assessed as residual activity at 1 uM after 80 mins by microplate scintillation counting; format: protein-complex assay
[9] = molecular target: Tyrosine-protein kinase Fgr (Homo sapiens) (UniProt P09769); assay: Inhibition of FGR assessed as residual activity at 1 uM after 80 mins by microplate scintillation counting
[10] = molecular target: Aurora kinase A (Homo sapiens) (UniProt O14965); assay: Inhibition of Aurora A assessed as residual activity at 10 uM after 80 mins by microplate scintillation counting
[11] = molecular target: Cyclin-dependent kinase 4/cyclin D1 (Homo sapiens) (UniProt P11802+P24385); assay: Inhibition of CDK4/Cyclin D1 assessed as residual activity at 10 uM after 80 mins by microplate scintillation counting; format: protein-complex assay
[12] = molecular target: RAF proto-oncogene serine/threonine-protein kinase (Homo sapiens) (UniProt P04049); assay: Inhibition of RAF1 assessed as residual activity at 10 uM after 80 mins by microplate scintillation counting
How it was run: (§1)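 Kinase profiling was outsourced to a contract laboratory as a panel of 30 protein kinases. Each compound was tested at two concentrations, and residual kinase activity was recorded.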

[13] = molecular target: Receptor tyrosine-protein kinase erbB-2 (Homo sapiens) (UniProt P04626); assay: Inhibition of ERBB2 assessed as residual activity at 10 uM after 80 mins by microplate scintillation counting
[14] = molecular target: Vascular endothelial growth factor receptor 3 (Homo sapiens) (UniProt P35916); assay: Inhibition of VEGFR3 assessed as residual activity at 10 uM after 80 mins by microplate scintillation counting; how it was run: as §1
[15] = molecular target: Aurora kinase C (Homo sapiens) (UniProt Q9UQB9); assay: Inhibition of Aurora C assessed as residual activity at 1 uM after 80 mins by microplate scintillation counting
[16] = molecular target: Proto-oncogene tyrosine-protein kinase Src (Homo sapiens) (UniProt P12931); assay: Inhibition of SRC assessed as residual activity at 1 uM after 80 mins by microplate scintillation counting; how it was run: as §1
[17] = molecular target: Platelet-derived growth factor receptor alpha (Homo sapiens) (UniProt P16234); assay: Inhibition of PDGFRalpha assessed as residual activity at 10 uM after 80 mins by microplate scintillation counting
[18] = molecular target: Serine/threonine-protein kinase Chk2 (Homo sapiens) (UniProt O96017); assay: Inhibition of CHK2 assessed as residual activity at 1 uM after 80 mins by microplate scintillation counting
[19] = molecular target: Serine/threonine-protein kinase B-raf (Homo sapiens) (UniProt P15056); assay: Inhibition of B-Raf assessed as residual activity at 1 uM after 80 mins by microplate scintillation counting
[20] = molecular target: Serine/threonine-protein kinase Chk1 (Homo sapiens) (UniProt O14757); assay: Inhibition of CHK1 assessed as residual activity at 10 uM after 80 mins by microplate scintillation counting
[21] = molecular target: Vascular endothelial growth factor receptor 3 (Homo sapiens) (UniProt P35916); assay: Inhibition of VEGFR3 assessed as residual activity at 1 uM after 80 mins by microplate scintillation counting; how it was run: as §1
[22] = molecular target: Epidermal growth factor receptor (Homo sapiens) (UniProt P00533); assay: Inhibition of EGFR assessed as residual activity at 10 uM after 80 mins by microplate scintillation counting
[23] = Antiproliferative activity against human LXFL 529L cells after 3 days by sulforhodamine B assay; format: functional, cell-based; conditions: Homo sapiens, LXFL 529L, 72 h
How it was run: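 Cells kept at 37 °C in humidified 5% CO2 in RPMI 1640 with 10% heat-inactivated FBS, penicillin (100 units/mL) and streptomycin, and checked for mycoplasma. Seeded, grown 24 h, then exposed to drug for 3 days in serum-containing medium. Fixed with 50% TCA solution for 1 h at 4 °C, stained with 0.4% SRB, dye eluted in 10 mM Tris pH 10.5, read at 570 nm. Growth expressed as % T/C; IC50 derived.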

[24] = molecular target: Tyrosine-protein kinase ABL1 (Homo sapiens) (UniProt P00519); assay: Inhibition of ABL1 assessed as residual activity at 10 uM after 80 mins by microplate scintillation counting
[25] = molecular target: Tyrosine-protein kinase Fgr (Homo sapiens) (UniProt P09769); assay: Inhibition of FGR assessed as residual activity at 10 uM after 80 mins by microplate scintillation counting
[26] = molecular target: Proto-oncogene tyrosine-protein kinase Src (Homo sapiens) (UniProt P12931); assay: Inhibition of SRC assessed as residual activity at 10 uM after 80 mins by microplate scintillation counting; how it was run: as §1
[27] = molecular target: Epidermal growth factor receptor (Homo sapiens) (UniProt P00533); assay: Inhibition of EGFR assessed as residual activity at 1 uM after 80 mins by microplate scintillation counting
[28] = molecular target: Ribosomal protein S6 kinase beta-1 (Homo sapiens) (UniProt P23443); assay: Inhibition of p70S6K1 assessed as residual activity at 10 uM after 80 mins by microplate scintillation counting; how it was run: as §1
[29] = molecular target: T1, Glycogen synthase kinase-3 beta; assay: Inhibition of GSK3-beta assessed as residual activity at 1 uM after 80 mins by microplate scintillation counting
Target sequence in this assay (P49841 whole entry, looked up): as above

[30] = molecular target: Mast/stem cell growth factor receptor Kit (Homo sapiens) (UniProt P10721); assay: Inhibition of KIT assessed as residual activity at 1 uM after 80 mins by microplate scintillation counting
[31] = molecular target: Serine/threonine-protein kinase B-raf (Homo sapiens) (UniProt P15056); assay: Inhibition of B-Raf assessed as residual activity at 10 uM after 80 mins by microplate scintillation counting
[32] = molecular target: Cyclin-dependent kinase 2/cyclin A (Homo sapiens) (UniProt P24941+P20248+P78396); assay: Inhibition of CDK2/Cyclin A assessed as residual activity at 1 uM after 80 mins by microplate scintillation counting; format: protein-complex assay
[33] = molecular target: Vascular endothelial growth factor receptor 2 (Homo sapiens) (UniProt P35968); assay: Inhibition of VEGFR2 assessed as residual activity at 1 uM after 80 mins by microplate scintillation counting; how it was run: as §1
[34] = molecular target: Tyrosine-protein kinase JAK2 (Homo sapiens) (UniProt O60674); assay: Inhibition of JAK2 assessed as residual activity at 1 uM after 80 mins by microplate scintillation counting
[35] = molecular target: RAF proto-oncogene serine/threonine-protein kinase (Homo sapiens) (UniProt P04049); assay: Inhibition of RAF1 assessed as residual activity at 1 uM after 80 mins by microplate scintillation counting; how it was run: as §1

Chain of Vascular endothelial growth factor receptor 3 (Homo sapiens) (P35916 whole entry): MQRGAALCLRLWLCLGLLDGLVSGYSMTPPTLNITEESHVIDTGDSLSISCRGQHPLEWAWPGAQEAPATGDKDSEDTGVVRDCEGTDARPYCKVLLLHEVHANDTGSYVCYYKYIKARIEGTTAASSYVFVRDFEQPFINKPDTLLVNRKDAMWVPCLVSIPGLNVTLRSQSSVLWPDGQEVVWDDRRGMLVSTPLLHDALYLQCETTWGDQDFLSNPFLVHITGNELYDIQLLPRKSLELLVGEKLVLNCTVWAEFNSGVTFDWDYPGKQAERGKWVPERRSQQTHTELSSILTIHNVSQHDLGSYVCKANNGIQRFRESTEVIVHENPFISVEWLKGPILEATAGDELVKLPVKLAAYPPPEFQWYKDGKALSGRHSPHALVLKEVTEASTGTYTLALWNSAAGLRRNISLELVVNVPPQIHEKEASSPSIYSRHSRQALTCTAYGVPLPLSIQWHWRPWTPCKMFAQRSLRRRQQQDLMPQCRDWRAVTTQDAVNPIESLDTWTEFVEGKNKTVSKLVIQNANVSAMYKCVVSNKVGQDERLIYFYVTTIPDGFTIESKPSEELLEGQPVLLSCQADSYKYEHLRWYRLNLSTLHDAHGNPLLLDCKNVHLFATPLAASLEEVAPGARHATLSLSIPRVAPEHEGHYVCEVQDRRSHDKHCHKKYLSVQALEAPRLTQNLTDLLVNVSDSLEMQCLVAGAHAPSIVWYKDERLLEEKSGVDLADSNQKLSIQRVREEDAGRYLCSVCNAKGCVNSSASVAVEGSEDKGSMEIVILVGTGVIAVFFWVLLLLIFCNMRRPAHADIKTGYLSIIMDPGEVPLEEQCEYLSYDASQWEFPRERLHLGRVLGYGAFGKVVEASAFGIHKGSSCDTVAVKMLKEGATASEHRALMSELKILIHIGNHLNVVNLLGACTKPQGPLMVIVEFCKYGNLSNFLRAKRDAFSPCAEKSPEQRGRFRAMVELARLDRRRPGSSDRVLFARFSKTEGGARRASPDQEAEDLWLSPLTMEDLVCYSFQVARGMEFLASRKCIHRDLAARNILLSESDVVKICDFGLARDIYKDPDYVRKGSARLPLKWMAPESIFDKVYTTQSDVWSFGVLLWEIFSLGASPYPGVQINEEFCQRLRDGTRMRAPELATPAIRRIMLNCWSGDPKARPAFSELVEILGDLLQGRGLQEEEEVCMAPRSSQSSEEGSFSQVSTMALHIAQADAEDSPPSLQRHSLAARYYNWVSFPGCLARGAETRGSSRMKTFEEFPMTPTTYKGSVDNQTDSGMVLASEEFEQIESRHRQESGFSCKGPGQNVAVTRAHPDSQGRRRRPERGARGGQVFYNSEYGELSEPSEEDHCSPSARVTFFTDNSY
Chain of Tyrosine-protein kinase Fgr (Homo sapiens) (P09769 2-529 limits assumed): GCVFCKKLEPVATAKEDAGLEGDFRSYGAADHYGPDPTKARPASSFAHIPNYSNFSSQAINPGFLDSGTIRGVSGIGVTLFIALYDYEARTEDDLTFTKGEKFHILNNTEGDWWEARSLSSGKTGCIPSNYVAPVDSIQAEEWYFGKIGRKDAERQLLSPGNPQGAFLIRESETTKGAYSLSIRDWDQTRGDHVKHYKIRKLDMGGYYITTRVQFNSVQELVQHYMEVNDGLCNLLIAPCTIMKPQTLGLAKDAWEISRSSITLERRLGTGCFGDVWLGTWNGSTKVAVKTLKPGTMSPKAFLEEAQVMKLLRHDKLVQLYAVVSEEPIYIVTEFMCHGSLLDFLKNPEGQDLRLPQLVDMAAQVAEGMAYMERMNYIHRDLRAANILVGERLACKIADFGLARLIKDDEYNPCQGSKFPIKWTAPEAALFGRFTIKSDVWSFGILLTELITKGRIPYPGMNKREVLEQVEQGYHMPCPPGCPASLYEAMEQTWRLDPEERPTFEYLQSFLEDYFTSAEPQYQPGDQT
Chain of Epidermal growth factor receptor (Homo sapiens) (P00533 whole entry): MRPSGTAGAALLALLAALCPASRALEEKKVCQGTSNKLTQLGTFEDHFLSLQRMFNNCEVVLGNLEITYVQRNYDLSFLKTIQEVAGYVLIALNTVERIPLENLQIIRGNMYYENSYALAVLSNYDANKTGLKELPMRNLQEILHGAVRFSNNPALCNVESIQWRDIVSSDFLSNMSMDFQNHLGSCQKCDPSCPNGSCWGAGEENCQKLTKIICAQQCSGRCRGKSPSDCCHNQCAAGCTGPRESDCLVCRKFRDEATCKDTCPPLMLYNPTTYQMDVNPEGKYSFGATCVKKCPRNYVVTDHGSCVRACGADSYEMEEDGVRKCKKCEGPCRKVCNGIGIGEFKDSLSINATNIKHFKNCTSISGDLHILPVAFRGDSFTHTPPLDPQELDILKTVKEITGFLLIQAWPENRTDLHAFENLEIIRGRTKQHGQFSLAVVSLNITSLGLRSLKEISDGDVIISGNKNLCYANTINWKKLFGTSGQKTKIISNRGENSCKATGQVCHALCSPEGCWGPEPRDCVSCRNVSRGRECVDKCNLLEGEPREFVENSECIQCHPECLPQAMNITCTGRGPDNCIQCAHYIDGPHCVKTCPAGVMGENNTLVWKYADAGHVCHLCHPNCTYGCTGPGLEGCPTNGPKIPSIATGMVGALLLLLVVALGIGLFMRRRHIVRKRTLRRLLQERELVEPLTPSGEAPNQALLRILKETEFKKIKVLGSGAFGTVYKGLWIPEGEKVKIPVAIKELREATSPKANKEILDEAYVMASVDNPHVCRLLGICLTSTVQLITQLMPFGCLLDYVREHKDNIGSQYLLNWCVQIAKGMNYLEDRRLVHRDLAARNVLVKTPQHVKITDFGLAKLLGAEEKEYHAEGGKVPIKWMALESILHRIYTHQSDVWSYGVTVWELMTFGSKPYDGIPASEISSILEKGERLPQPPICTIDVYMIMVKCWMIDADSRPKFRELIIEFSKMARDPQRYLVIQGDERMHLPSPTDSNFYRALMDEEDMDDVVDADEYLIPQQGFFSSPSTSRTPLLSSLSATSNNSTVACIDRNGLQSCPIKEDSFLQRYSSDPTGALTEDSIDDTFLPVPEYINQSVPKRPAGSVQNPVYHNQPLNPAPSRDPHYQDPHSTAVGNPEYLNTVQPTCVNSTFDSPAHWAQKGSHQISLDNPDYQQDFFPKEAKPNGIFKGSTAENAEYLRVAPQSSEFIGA
Chain of Proto-oncogene tyrosine-protein kinase Src (Homo sapiens) (P12931 2-536 limits assumed): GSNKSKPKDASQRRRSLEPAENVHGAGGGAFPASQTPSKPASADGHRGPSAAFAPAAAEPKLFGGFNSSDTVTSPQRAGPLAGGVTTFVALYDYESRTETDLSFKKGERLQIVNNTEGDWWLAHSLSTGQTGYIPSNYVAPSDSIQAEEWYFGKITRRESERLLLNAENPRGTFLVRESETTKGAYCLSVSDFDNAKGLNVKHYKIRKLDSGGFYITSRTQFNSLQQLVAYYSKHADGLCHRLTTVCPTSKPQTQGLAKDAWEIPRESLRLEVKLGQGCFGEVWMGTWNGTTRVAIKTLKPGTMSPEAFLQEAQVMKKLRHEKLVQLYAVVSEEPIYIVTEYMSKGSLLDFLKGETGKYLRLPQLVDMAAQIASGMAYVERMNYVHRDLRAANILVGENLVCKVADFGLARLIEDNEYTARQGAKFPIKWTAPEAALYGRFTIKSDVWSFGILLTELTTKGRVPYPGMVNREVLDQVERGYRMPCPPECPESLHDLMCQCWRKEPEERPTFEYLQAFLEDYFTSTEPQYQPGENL
Chain of Serine/threonine-protein kinase B-raf (Homo sapiens) (P15056 whole entry): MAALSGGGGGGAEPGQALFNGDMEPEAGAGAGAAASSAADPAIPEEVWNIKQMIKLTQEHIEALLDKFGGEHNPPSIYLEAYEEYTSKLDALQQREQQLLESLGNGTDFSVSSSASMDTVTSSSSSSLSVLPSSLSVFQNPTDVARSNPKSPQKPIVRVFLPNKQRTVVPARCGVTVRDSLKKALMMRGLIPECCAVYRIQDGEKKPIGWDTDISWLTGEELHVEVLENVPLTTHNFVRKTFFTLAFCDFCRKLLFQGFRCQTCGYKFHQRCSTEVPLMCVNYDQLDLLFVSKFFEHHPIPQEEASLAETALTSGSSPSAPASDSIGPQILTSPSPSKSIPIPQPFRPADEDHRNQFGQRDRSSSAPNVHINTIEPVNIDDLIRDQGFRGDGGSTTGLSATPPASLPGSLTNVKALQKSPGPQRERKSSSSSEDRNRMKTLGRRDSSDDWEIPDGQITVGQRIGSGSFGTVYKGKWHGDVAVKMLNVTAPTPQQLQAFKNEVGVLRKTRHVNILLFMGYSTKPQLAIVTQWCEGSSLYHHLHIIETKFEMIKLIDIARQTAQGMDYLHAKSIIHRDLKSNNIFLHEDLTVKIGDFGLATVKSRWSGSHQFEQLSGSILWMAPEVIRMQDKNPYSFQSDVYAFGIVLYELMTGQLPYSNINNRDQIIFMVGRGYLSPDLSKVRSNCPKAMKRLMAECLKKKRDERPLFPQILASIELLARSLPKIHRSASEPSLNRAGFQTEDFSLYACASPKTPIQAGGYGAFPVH

Which Activity [1] does the source give for `CN1CCN(c2ccc(NC(=O)c3ccc4c(c3)/C(=C3/Nc5ccccc5C3=O)C(=O)N4)cc2)CC1` here?
The Activity was 14%.

What about the Activity [2] of the same molecule?
The Activity was 6%.

And the Activity [3]?
The Activity was 102%.

What about the Activity [4] of the same molecule?
Its Activity is 103%.

And the Activity [5]?
Its Activity is 31%.

And the pIC50 [6]?
The pIC50 was 7.00.

What about the Activity [7] of the same molecule?
The Activity was 94%.

What about the Activity [8] of the same molecule?
Its Activity is 53%.

And the Activity [9]?
Its Activity is 99%.

And the Activity [10]?
The Activity was 63%.

And the Activity [11]?
Its Activity is 18%.

And the Activity [12]?
The Activity was 53%.

What about the Activity [13] of the same molecule?
The Activity was 40%.

What about the Activity [14] of the same molecule?
The Activity was 37%.

What about the Activity [15] of the same molecule?
Its Activity is 83%.

And the Activity [16]?
Its Activity is 132%.

What about the Activity [17] of the same molecule?
The Activity was 31%.

What about the Activity [18] of the same molecule?
Its Activity is 90%.

And the Activity [19]?
Its Activity is 103%.

What about the Activity [20] of the same molecule?
Its Activity is 45%.

And the Activity [21]?
The Activity was 99%.

What about the Activity [22] of the same molecule?
The Activity was 43%.

And the pIC50 [23]?
Its pIC50 is 6.27.

What about the Activity [24] of the same molecule?
The Activity was 26%.

What about the Activity [25] of the same molecule?
The Activity was under 50%.

What about the Activity [26] of the same molecule?
The Activity was 271%.

What about the Activity [27] of the same molecule?
The Activity was 99%.

And the Activity [28]?
The Activity was 48%.

What about the Activity [29] of the same molecule?
Its Activity is 27%.

What about the Activity [30] of the same molecule?
Its Activity is 98%.

And the Activity [31]?
The Activity was 106%.

What about the Activity [32] of the same molecule?
Its Activity is 60%.

And the Activity [33]?
The Activity was 100%.

And the Activity [34]?
Its Activity is 95%.

What about the Activity [35] of the same molecule?
Its Activity is 94%.
